Reference: ChEMBL document CHEMBL1143542, “Structure-activity relationships of bivalent aminoglycosides and evaluation of their microbiological activities” (2005)
≈ marks a conversion by molar mass, not a printed value.

Assays:
[1] = tested on: Pseudomonas aeruginosa; assay: Susceptibility testing against Pseudomonas aeruginosa PAE_NUH20; S=Susceptible; assay type: functional, organism-based
Procedure, shortened: (§1)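 Disk diffusion susceptibility profiling against a panel of empirically used antipseudomonal antibiotics. Each strain was categorised as susceptible (S) or intermediate (I).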

[2] = tested on: Pseudomonas aeruginosa; assay: Susceptibility testing against Pseudomonas aeruginosa PAE_NUH01; R=Resistant; assay type: functional, organism-based
Procedure, shortened: (§2)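 Disk diffusion susceptibility profiling of P. aeruginosa reference and clinical isolates against empirically used antipseudomonal antibiotics. Each isolate was categorised as susceptible, intermediate or resistant.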

[3] = tested on: Pseudomonas aeruginosa; assay: Susceptibility testing against Pseudomonas aeruginosa PAE_NUH03; R=Resistant; assay type: functional, organism-based; procedure, shortened: as §2
[4] = tested on: Pseudomonas aeruginosa; assay: Susceptibility testing against Pseudomonas aeruginosa PAE_NUH05; R=Resistant; assay type: functional, organism-based; procedure, shortened: as §2
[5] = tested on: Pseudomonas aeruginosa; assay: Susceptibility testing against Pseudomonas aeruginosa PAE_NUH19; S=Susceptible; assay type: functional, organism-based; procedure, shortened: as §1
[6] = tested on: Pseudomonas aeruginosa; assay: Susceptibility testing against Pseudomonas aeruginosa PAE_NUH22; S=Susceptible; assay type: functional, organism-based; procedure, shortened: as §1
[7] = tested on: Pseudomonas aeruginosa; assay: Susceptibility testing against Pseudomonas aeruginosa PAE_NUH21; S=Susceptible; assay type: functional, organism-based; procedure, shortened: as §1
[8] = tested on: Pseudomonas aeruginosa; assay: Susceptibility testing against Pseudomonas aeruginosa PAE_NUH17; S=Susceptible; assay type: functional, organism-based; procedure, shortened: as §1
[9] = tested on: Pseudomonas aeruginosa; assay: Susceptibility testing against Pseudomonas aeruginosa PAE_NUH23; S=Susceptible; assay type: functional, organism-based; procedure, shortened: as §1
[10] = tested on: Pseudomonas aeruginosa; assay: Susceptibility testing against Pseudomonas aeruginosa PAE_NUH06; R=Resistant; assay type: functional, organism-based; procedure, shortened: as §2
[11] = tested on: Pseudomonas aeruginosa; assay: Susceptibility testing against Pseudomonas aeruginosa PAE_NUH02; R=Resistant; assay type: functional, organism-based; procedure, shortened: as §2
[12] = tested on: Pseudomonas aeruginosa; assay: Susceptibility testing against Pseudomonas aeruginosa PAE_NUH04; R=Resistant; assay type: functional, organism-based; procedure, shortened: as §2
[13] = tested on: Pseudomonas aeruginosa; assay: Susceptibility testing against Pseudomonas aeruginosa PAE_NUH18; S=Susceptible; assay type: functional, organism-based; procedure, shortened: as §1
[14] = tested on: Pseudomonas aeruginosa; assay: Susceptibility testing against Pseudomonas aeruginosa ATCC 27853; S=Susceptible; assay type: functional, organism-based; procedure, shortened: as §1
[15] = tested on: Pseudomonas aeruginosa; assay: Susceptibility testing against Pseudomonas aeruginosa PAE_NUH07; R=Resistant; assay type: functional, organism-based; procedure, shortened: as §2
[16] = tested on: Pseudomonas aeruginosa; assay: Susceptibility testing against Pseudomonas aeruginosa PAE_NUH24; S=Susceptible; assay type: functional, organism-based; procedure, shortened: as §1
[17] = tested on: Pseudomonas aeruginosa; assay: Susceptibility testing against Pseudomonas aeruginosa PAE_NUH25; S=Susceptible; assay type: functional, organism-based; procedure, shortened: as §1
[18] = tested on: Enterococcus faecalis; assay: In vitro minimum inhibitory concentration against Enterococcus faecalis 29212; assay type: functional
Procedure, shortened: (§3)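 Broth microdilution following CLSI M100-S12. Stocks were 10 mg/mL in water, diluted in Mueller–Hinton broth to a top level of 128, then serially 2-fold in plates. Bacteria in cation-adjusted Mueller–Hinton broth were mixed 1:1 with drug and incubated 16–20 h at 35 °C. MIC was the lowest concentration with no visible growth. Run in duplicate with no-antibiotic and no-inoculum (sterility) controls.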

[19] = tested on: Escherichia coli; assay: In vitro minimum inhibitory concentration against Escherichia coli ATCC 25922; assay type: functional; procedure, shortened: as §3
[20] = tested on: Pseudomonas aeruginosa; assay: In vitro minimum inhibitory concentration against Pseudomonas aeruginosa PAO-1; assay type: functional; procedure, shortened: as §3
[21] = tested on: Pseudomonas aeruginosa; assay: In vitro minimum inhibitory concentration against Pseudomonas aeruginosa ATCC 27853; assay type: functional; procedure, shortened: as §3
[22] = tested on: Staphylococcus aureus; assay: In vitro minimum inhibitory concentration against Staphylococcus aureus ATCC 29213; assay type: functional; procedure, shortened: as §3
[23] = tested on: Staphylococcus aureus; assay: In vitro minimum inhibitory concentration against Staphylococcus aureus MRSA 3359; assay type: functional; procedure, shortened: as §3
[24] = tested on: Pseudomonas aeruginosa; assay: Susceptibility testing against Pseudomonas aeruginosa PAE_NUH24; R=Resistant; assay type: functional, organism-based; procedure, shortened: as §2
[25] = tested on: Pseudomonas aeruginosa; assay: Susceptibility testing against Pseudomonas aeruginosa PAE_NUH22; R=Resistant; assay type: functional, organism-based; procedure, shortened: as §2
[26] = tested on: Pseudomonas aeruginosa; assay: Susceptibility testing against Pseudomonas aeruginosa PAE_NUH21; R=Resistant; assay type: functional, organism-based; procedure, shortened: as §2
[27] = tested on: Pseudomonas aeruginosa; assay: Susceptibility testing against Pseudomonas aeruginosa PAE_NUH19; R=Resistant; assay type: functional, organism-based; procedure, shortened: as §2
[28] = tested on: Pseudomonas aeruginosa; assay: Susceptibility testing against Pseudomonas aeruginosa PAE_NUH23; R=Resistant; assay type: functional, organism-based; procedure, shortened: as §2
[29] = tested on: Pseudomonas aeruginosa; assay: Susceptibility testing against Pseudomonas aeruginosa PAE_NUH25; R=Resistant; assay type: functional, organism-based; procedure, shortened: as §2
[30] = tested on: Pseudomonas aeruginosa; assay: Susceptibility testing against Pseudomonas aeruginosa PAE_NUH18; R=Resistant; assay type: functional, organism-based; procedure, shortened: as §2
[31] = tested on: Pseudomonas aeruginosa; assay: Susceptibility testing against Pseudomonas aeruginosa PAE_NUH20; R=Resistant; assay type: functional, organism-based; procedure, shortened: as §2
[32] = tested on: Pseudomonas aeruginosa; assay: Susceptibility testing against Pseudomonas aeruginosa PAE_NUH07; S=Susceptible; assay type: functional, organism-based; procedure, shortened: as §1

Row | SMILES | Activity [1] | Activity [2] | Activity [3] | Activity [4] | Activity [5] | Activity [6] | Activity [7] | Activity [8] | Activity [9] | Activity [10] | Activity [11] | Activity [12] | Activity [13] | Activity [14] | MIC [18] [µg/mL] | MIC [19] [µg/mL] | MIC [20] [µg/mL] | MIC [21] [µg/mL] | MIC [22] [µg/mL] | MIC [23] [µg/mL] | further results
1 | O=C(O)c1cn(C2CC2)c2cc(N3CCNCC3)c(F)cc2c1=O | Susceptible | Resistant | Resistant | Resistant | Susceptible | Susceptible | Susceptible | Susceptible | Susceptible | Resistant | Resistant | Resistant | Susceptible | Susceptible |  |  |  |  |  |  | Activity [15]: Resistant; Activity [16]: Susceptible; Activity [17]: Susceptible
2 | NC[C@H]1O[C@H](O[C@H]2[C@H](OC[C@H](O)CN3CCCN(C[C@@H](O)CO[C@@H]4[C@@H](O)[C@H](N)C[C@H](N)[C@H]4O[C@H]4O[C@H](CN)[C@@H](O)[C@H](O)[C@H]4N)CC3)[C@@H](O)[C@H](N)C[C@@H]2N)[C@H](N)[C@@H](O)[C@@H]1O |  |  |  |  |  |  |  |  |  |  |  |  |  |  | > 50 | 50 (≈ 58.3 µM) | 50 (≈ 58.3 µM) | 12.5 (≈ 14.6 µM) | 12.5 (≈ 14.6 µM) | > 50 | 
3 | C[C@H]1[C@H](NC(=O)/C(=N\OC(C)(C)C(=O)O)c2csc(N)n2)C(=O)N1S(=O)(=O)O |  | Resistant | Resistant | Resistant |  |  |  | Susceptible |  | Resistant | Resistant | Resistant |  | Susceptible |  |  |  |  |  |  | Activity [24]: Resistant; Activity [25]: Resistant; Activity [26]: Resistant; Activity [27]: Resistant; Activity [28]: Resistant; Activity [29]: Resistant; Activity [30]: Resistant; Activity [31]: Resistant; Activity [15]: Resistant
4 | CCN(CCN(CC)C[C@@H](O)CO[C@@H]1[C@@H](O)[C@H](N)C[C@H](N)[C@H]1O[C@H]1O[C@H](CN)[C@@H](O)[C@H](O)[C@H]1N)C[C@@H](O)CO[C@@H]1[C@@H](O)[C@H](N)C[C@H](N)[C@H]1O[C@H]1O[C@H](CN)[C@@H](O)[C@H](O)[C@H]1N |  |  |  |  |  |  |  |  |  |  |  |  |  |  | > 50 | > 50 | > 50 | > 50 | > 50 | > 50 | 
5 | NCC[C@H](O)C(=O)N[C@@H]1C[C@H](N)[C@@H](O[C@H]2O[C@H](CN)[C@@H](O)[C@H](O)[C@H]2O)[C@H](O)[C@H]1O[C@H]1O[C@H](CO)[C@@H](O)[C@H](N)[C@H]1O | Susceptible | Resistant | Resistant | Resistant | Susceptible | Susceptible | Susceptible | Susceptible | Susceptible | Resistant | Resistant | Resistant | Susceptible | Susceptible |  |  |  |  |  |  | Activity [32]: Susceptible; Activity [16]: Susceptible; Activity [17]: Susceptible
6 | NC[C@H]1O[C@H](O[C@H]2[C@H](OC[C@H](O)CN3CCN(C[C@@H](O)CO[C@@H]4[C@@H](O)[C@H](N)C[C@H](N)[C@H]4O[C@H]4O[C@H](CN)[C@@H](O)[C@H](O)[C@H]4N)CC3)[C@@H](O)[C@H](N)C[C@@H]2N)[C@H](N)[C@@H](O)[C@@H]1O |  |  |  |  |  |  |  |  |  |  |  |  |  |  | > 50 | 25 (≈ 29.7 µM) | 25 (≈ 29.7 µM) | 25 (≈ 29.7 µM) | 12.5 (≈ 14.8 µM) | > 50 | 
